The results in this text go back to PubChem BioAssay.

A short description of experiment [1]: inhibitors of TNFa-induced NFkB p65 translocation, primary screen, imaging, HUVEC, MLSMR starter and 10KST1 sets (AID 438;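 active = inhibition above 20% together with a positive visual image hit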;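 note: compound added about 3h40 before a 20 min TNFalpha stimulation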;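 for inhibition: signal is the nuclear over cytoplasmic p65 intensity ratio per well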). Conditions: HUVEC TNFa-induced p65 nuclear translocation; cell count: measured here: nuclei count (cytotoxicity indicator), at 2.08 µM unless noted; inhibition: at 2 µM, stronger effect = higher value unless noted.
A short description of experiment [2]: inhibitors of mutant huntingtin aggregation, primary screen, imaging, exon1htt(103Q)mCFP cells, high-content imaging (AID 483;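 active = visual image review flags a hit and inhibition of aggregation exceeds 20%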;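 note: compound exposure lasted 3 days before fixation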;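 for nuclei count: percent of the per-plate median nuclei count of sample wells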). The settings on record: exon1htt(103Q)mCFP cell line, aggregate imaging, at 2 µM; inhibition of aggregation: stronger effect = higher value; nuclei count: measured here: cell count, toxicity.
Experiment [3] in a line: inhibitors of E-selectin induction by TNFa, primary screen, imaging, HUVEC, immunofluorescence, MLSMR starter and 10KST1 sets (AID 487;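 active = visually confirmed hit in the image check and inhibition above 20%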;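 for inhibition: signal is fraction of cell area covered by stained E-selectin grains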;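 for nuclei count: 100% = median nuclei count of all wells on the same plate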). The settings on record: HUVEC TNFalpha-induced E-selectin immunofluorescence imaging, at 2 µM; inhibition: stronger effect = higher value; nuclei count: measured here: cell number, toxicity.
For experiment [4], the target named is Voltage-gated potassium channel subunit beta-2 (Rattus norvegicus) (UniProt P62483). Description: KvBeta enzyme negative modulators, primary screen, biochemical, NADPH fluorescence (AID 622;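 active = fluorescence slope higher than the sample average by over 3 SD, cut at about -0.22 in these data, passing the limit was not always enough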;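 note: slope of raw intensity against log time taken from 70 to 1610 s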). Conditions: recombinant KvBeta, 4-cyanobenzaldehyde reduction, at 10 µM, stronger effect = higher value.
Voltage-gated potassium channel subunit beta-2 (Rattus norvegicus), sequence (P62483 whole entry, looked up): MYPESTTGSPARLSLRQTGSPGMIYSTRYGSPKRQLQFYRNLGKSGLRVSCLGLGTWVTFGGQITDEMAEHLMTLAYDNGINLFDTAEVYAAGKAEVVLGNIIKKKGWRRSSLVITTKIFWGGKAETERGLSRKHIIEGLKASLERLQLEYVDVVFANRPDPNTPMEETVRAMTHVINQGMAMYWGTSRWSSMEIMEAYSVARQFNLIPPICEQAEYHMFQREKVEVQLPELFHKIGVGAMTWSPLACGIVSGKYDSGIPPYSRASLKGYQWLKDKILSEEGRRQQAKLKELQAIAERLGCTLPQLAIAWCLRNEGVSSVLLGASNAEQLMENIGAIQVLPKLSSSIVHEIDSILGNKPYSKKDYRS
Experiment [5] shares this target. Description: KvBeta positive modulators, primary screen, biochemical, NADPH fluorescence (AID 623;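 active = NADPH fluorescence slope more negative than the mean of all samples by about 3 SD, 99.7% confidence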;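 note: fluorescence intensity change per second fitted from 20 to 320 s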). Conditions: Recombinant KvBeta, NADPH fluorescence decrease slope, 10 min; at 10 µM; stronger effect = lower value.
Experiment [6] addresses Muscarinic acetylcholine receptor M4 (Homo sapiens) (UniProt P08173). Put plainly: compounds altering M4/GIRK thallium flux, either direction, primary screen, M4 allosteric agonist project, cell-based, HEK293 M4/GIRK, BTC-AM (AID 625;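 active = fluorescence slope after compound addition differing from the mean of all tested samples at 99.7% confidence, mostly higher but some lower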;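 note: thallium influx through GIRK channels coupled to M4 in HEK293 cells with BTC-AM dye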). The settings on record: at 10 µM, actives lie on both sides. In short, it runs like this: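 assay system = HEK293 cells with M4 receptor and GIRK channels | medium = pH 7.3 thallium assay buffer | doses = 10 µM final, single point | timing = cells overnight at 37 °C, BTC-AM loading 1 h, reads 2 min total | signal = BTC-AM fluorescence, 1 Hz kinetic reads | read-out = post-addition slope, 15–24 s, of baseline-normalized fluorescence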

Experiment [7] can be described thus: inhibitors of Sendai virus-induced IRF3 signaling, primary screen, TLR/RLR signaling modifier project, cell-based, Sendai virus stimulus, luciferase, 10K MLSCN set (AID 602276;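 active = inhibition at or above 50% at 10 µM; inactive = inhibition below 50%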;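 note: firefly luciferase from ISG56 promoter only with Renilla not read in this screen; 0% = Sendai virus plus DMSO and 100% = medium plus DMSO without virus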). The settings on record: HEK293 RL24 IRF3 luciferase reporter, at 10 µM, stronger effect = higher value. (In general: In a reporter assay the amount or activity of a reporter protein is the signal.)

Experiment [8] can be described thus: inhibitors of poly I:C-induced TLR3 signaling, primary screen, cell-based, poly I:C stimulus, luciferase, 10K MLSCN set (AID 602277). Conditions: HEK293-TLR3 RL24 IRF3 luciferase reporter, at 10 µM, stronger effect = higher value.
Experiment [9] deals with Alpha-2C adrenergic receptor (Homo sapiens) (UniProt P18825). Put plainly: modulators of alpha2C/GIRK thallium flux, primary screen, cell-based, HEK293 alpha2C/GIRK1/2 (AID 624;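 active = fluorescence slope after compound addition differing from the mean of all screened samples at 99.7% confidence, in either direction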;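 note: slope of fluorescence ratio to pre-addition baseline per second over 15 to 24 s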). The settings on record: thallium flux BTC fluorescence, at 10 µM, actives lie on both sides.
Alpha-2C adrenergic receptor (Homo sapiens), sequence (P18825 whole entry, looked up): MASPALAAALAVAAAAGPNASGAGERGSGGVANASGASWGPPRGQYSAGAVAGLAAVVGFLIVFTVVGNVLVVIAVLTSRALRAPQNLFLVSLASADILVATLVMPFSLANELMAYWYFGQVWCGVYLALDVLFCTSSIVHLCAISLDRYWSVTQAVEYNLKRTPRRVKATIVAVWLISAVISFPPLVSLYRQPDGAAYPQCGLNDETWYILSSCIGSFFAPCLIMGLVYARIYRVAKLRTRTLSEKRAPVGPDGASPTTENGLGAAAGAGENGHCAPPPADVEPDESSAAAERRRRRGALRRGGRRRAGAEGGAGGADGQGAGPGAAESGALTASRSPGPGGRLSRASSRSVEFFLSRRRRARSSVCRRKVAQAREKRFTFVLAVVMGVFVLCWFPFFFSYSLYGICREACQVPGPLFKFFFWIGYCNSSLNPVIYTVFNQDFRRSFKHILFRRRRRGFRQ

Active and inactive are the calls of the source.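 Rule for the calls, unless noted: active = inhibition of the reporter signal at or above 50%; inactive = inhibition below 50%.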

Muscarinic acetylcholine receptor M4 (Homo sapiens), sequence (P08173 whole entry, looked up): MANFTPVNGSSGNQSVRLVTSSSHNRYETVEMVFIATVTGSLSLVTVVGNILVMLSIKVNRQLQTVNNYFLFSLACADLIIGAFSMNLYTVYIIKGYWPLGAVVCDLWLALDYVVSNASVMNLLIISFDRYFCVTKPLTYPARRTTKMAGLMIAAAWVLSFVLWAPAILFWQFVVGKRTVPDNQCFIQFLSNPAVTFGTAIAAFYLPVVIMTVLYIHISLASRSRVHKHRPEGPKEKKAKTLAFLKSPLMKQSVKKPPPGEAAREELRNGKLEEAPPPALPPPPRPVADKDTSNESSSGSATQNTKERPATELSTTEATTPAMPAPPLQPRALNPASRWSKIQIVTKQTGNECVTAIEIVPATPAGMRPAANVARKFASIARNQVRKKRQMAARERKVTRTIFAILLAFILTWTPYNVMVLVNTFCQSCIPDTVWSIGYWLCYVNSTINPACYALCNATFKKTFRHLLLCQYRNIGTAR

What is called inhibition is the drop in the measured response relative to a control, in per cent. `COc1cc(C2NCc3ccccc3-n3cccc32)ccc1O` (centres undefined) gave a cell count in [1] of 660. In addition, the inhibition in experiment [1] was -19.1% (inactive); in experiment [3] it was -128% (inactive); in [7] it was -1.03% (inactive); in experiment [8], -2.21% (inactive). Also, in experiment [2], the inhibition of aggregation is 12.9% (inactive). For the same molecule, the results for the nuclei count in [2] and in experiment [3] were 123% and 110%, respectively. In addition, the results for the fluorescence slope in experiment [4] and in [6] were -0.487 (inactive) and 0.00515 (inactive), respectively. The NADPH fluorescence slope in experiment [5] is -3.3e-05 (inactive).
The molecule `CCCNC(=O)c1c(N)n(Cc2ccc3c(c2)OCO3)c2nc3ccccc3nc12` returned a cell count in experiment [1] of 699. Moreover, the inhibition in [1] was -14.7% (inactive); in [3], -9.2% (inactive); in experiment [7], 19.3% (inactive); in experiment [8] it was 24.3% (inactive). In [2], the inhibition of aggregation is -5.3% (inactive). Further, the nuclei count in [2] amounted to 104%; in experiment [3], 107%. Moreover, in experiment [4], the fluorescence slope is -0.559 (inactive). Moreover, the NADPH fluorescence slope in [5] is -2.1e-05 (inactive). In experiment [9], the slope was 0.00324 (inactive).
In the case of `O=C(NCc1ccccn1)c1ccccc1Cl`, the cell count in [1] stood at 627. The inhibition in experiment [1] is -0.6% (inactive); in [3] it was -26.1% (inactive); in [7], 10.8% (inactive); in experiment [8] it was 10.8% (inactive). In [2], the inhibition of aggregation was 2.9% (inactive). Also, the nuclei count turned out to be 111% in [2] and 92.5% in experiment [3]. Further, the fluorescence slope in experiment [4] was -0.532 (inactive). For the same molecule, the NADPH fluorescence slope in experiment [5] is -5.9e-05 (inactive). In addition, in experiment [9], the slope is 0.00536 (inactive).
`COC(=O)c1ccccc1-n1c(C)nc2ccccc2c1=O` displayed a cell count in [1] of 328. The inhibition in experiment [1] was -4.4% (inactive); in experiment [3] it was -140% (inactive); in experiment [7] it was -2.94% (inactive); in experiment [8] it was -2.38% (inactive). Further, in [2], the inhibition of aggregation is -24.8% (inactive). Besides, the figures for the nuclei count in [2] and in experiment [3] were 103% and 115%, respectively. Besides, the fluorescence slope is -0.605 (inactive) in experiment [4] and 0.00587 (inactive) in [6]. The NADPH fluorescence slope in experiment [5] is 4.4e-06 (inactive).
`COc1ccc(OC)c(C2=NOC(C(=O)N3CCC4(CC3)OCCO4)C2)c1` (centres undefined) yielded a cell count in [1] of 789. Further, the inhibition in experiment [1] is -17.7% (inactive); in experiment [3] it was -52.4% (inactive); in experiment [7], 10.6% (inactive); in [8] it was 17% (inactive). Moreover, the inhibition of aggregation in experiment [2] was 4% (inactive). Further, the results for the nuclei count in experiment [2] and in experiment [3] were 84.6% and 77.7%, respectively. Moreover, the fluorescence slope in [4] is -0.234 (inactive); in [6], 0.00835 (inactive). Further, the NADPH fluorescence slope in [5] was -6.7e-06 (inactive).
In turn, `Oc1ccc(C2NCc3ccccc3-n3cccc32)cc1Cl` (centres undefined) gave a cell count in experiment [1] of 668. Moreover, the inhibition in experiment [1] is -13.6% (inactive); in experiment [3], -48.5% (inactive); in experiment [7], 4.87% (inactive); in experiment [8] it was 23.9% (inactive). Also, the inhibition of aggregation in experiment [2] is 35.1% (inactive). Moreover, the nuclei count in experiment [2] stood at 127%; in experiment [3] it was 110%. The fluorescence slope in experiment [4] was -0.46 (inactive); in experiment [6] it was 0.00669 (inactive). Also, the NADPH fluorescence slope in [5] was -3.3e-05 (inactive).
With `OCC12COC3c4ccccc4C(OC1)N32` (centres undefined), the cell count in [1] was 478. In addition, the inhibition was -7.1% (inactive) in experiment [1], -7.2% (inactive) in [3], 5.14% (inactive) in [7] and 12.6% (inactive) in experiment [8]. In [2], the inhibition of aggregation was -0.1% (inactive). In addition, the nuclei count in experiment [2] came to 109%; in [3], 112%. Besides, the fluorescence slope in experiment [4] is -0.538 (inactive); in [6], 0.00589 (inactive). The NADPH fluorescence slope in experiment [5] was -4.5e-06 (inactive).
The molecule `CCOc1ccc(Br)c(C2(O)CC(C)N(C)CC2C)c1` (centres undefined) displayed a cell count in experiment [1] of 607. Moreover, the inhibition was -10.1% (inactive) in [1], -36.6% (inactive) in experiment [3], 12.4% (inactive) in experiment [7] and 21.4% (inactive) in experiment [8]. Moreover, the inhibition of aggregation in experiment [2] was -25.8% (inactive). Also, the figures for the nuclei count in experiment [2] and in [3] were 122% and 121%, respectively. The fluorescence slope is -0.398 (inactive) in experiment [4] and 0.00551 (inactive) in experiment [6]. The NADPH fluorescence slope in experiment [5] is -8.9e-05 (inactive).
Turning to `CC1(C)CC(=O)C=C(NCCN2CCN(C(=O)Cc3ccc(Cl)cc3)CC2)C1`, the cell count in experiment [1] is 706. Further, the inhibition in experiment [1] is -4.2% (inactive); in experiment [3] it was -80.1% (inactive); in [7] it was 16.3% (inactive); in [8], 9.81% (inactive). Further, in experiment [2], the inhibition of aggregation was 3% (inactive). The nuclei count in [2] worked out at 120%; in experiment [3], 109%. The fluorescence slope in experiment [4] was -0.463 (inactive); in [6], 0.00475 (inactive). Further, in experiment [5], the NADPH fluorescence slope is -4.2e-05 (inactive).
In turn, `COc1ccccc1OCCCn1cc(C(=O)c2ccco2)c2ccccc21` had a cell count in experiment [1] of 596. The inhibition is -2.5% (inactive) in [1], -29.4% (inactive) in experiment [3], -22.2% (inactive) in [7] and -81.2% (inactive) in experiment [8]. Moreover, the inhibition of aggregation in [2] is -12.2% (inactive). The nuclei count in [2] came to 101%; in [3], 111%. In addition, the results for the fluorescence slope in experiment [4] and in experiment [6] were -0.309 (inactive) and 0.00746 (inactive), respectively. Moreover, in experiment [5], the NADPH fluorescence slope was -2.9e-06 (inactive).
The molecule `CC(=NCc1cccnc1)c1c(O)n(Cc2ccccc2)c(=O)[nH]c1=O` showed a cell count in experiment [1] of 421. In addition, the inhibition was 1.2% (inactive) in experiment [1], -174% (inactive) in experiment [3], 9.01% (inactive) in [7] and 3.95% (inactive) in [8]. Further, the inhibition of aggregation in experiment [2] is -11.9% (inactive). Further, the nuclei count in experiment [2] was determined as 120%; in experiment [3], 126%. Further, the fluorescence slope in experiment [4] is -0.492 (inactive); in [6], 0.0065 (inactive). Besides, the NADPH fluorescence slope in [5] is 0.000113 (inactive).
For `CCOC(=O)c1cccc([P+](=O)O)c1`, in [1], the cell count is 570. The inhibition in experiment [1] was 0% (inactive); in experiment [3] it was -41.6% (inactive); in experiment [7], -12.3% (inactive); in [8], -3.34% (inactive). Further, in experiment [2], the inhibition of aggregation is 1.9% (inactive). Besides, the nuclei count was 95.2% in experiment [2] and 106% in [3]. Moreover, the results for the fluorescence slope in [4] and in experiment [6] were -0.582 (inactive) and 0.00773 (inactive), respectively. In [5], the NADPH fluorescence slope is -3.4e-05 (inactive).
For `NC(=O)OCCSc1nnc(-c2cccc(C(N)=S)c2)o1`, in [1], the cell count was 330. Also, the inhibition was 3.5% (inactive) in experiment [1], -48% (inactive) in experiment [3], 17.8% (inactive) in experiment [7] and 12.8% (inactive) in experiment [8]. Besides, the inhibition of aggregation in [2] was -7.4% (inactive). The nuclei count is 107% in [2] and 96.2% in experiment [3]. Besides, the values for the fluorescence slope in [4] and in experiment [6] were -0.541 (inactive) and 0.00508 (inactive), respectively. For the same molecule, the NADPH fluorescence slope in experiment [5] was -9.5e-05 (inactive).
`COc1ccc(C2NCc3ccc4c(c3-n3cccc32)OCO4)cc1O` (centres undefined) yielded a cell count in [1] of 479. For the same molecule, the inhibition in [1] is 9.5% (inactive); in experiment [3], -140% (inactive); in experiment [7], 27.9% (inactive); in experiment [8], 83% (active). The inhibition of aggregation in experiment [2] is -349% (inactive). The nuclei count in experiment [2] was determined as 0.8%; in experiment [3], 99%. The values for the fluorescence slope in [4] and in experiment [6] were -0.458 (inactive) and 0.00468 (inactive), respectively. Also, the NADPH fluorescence slope in experiment [5] was -4.4e-05 (inactive).
